# ChEMBL document CHEMBL3603773, “Synthesis of novel triazoles and a tetrazole of escitalopram as cholinesterase inhibitors” (Bioorg Med Chem, 2015)
# Key:
# [1] = target: T1, Acetylcholinesterase (Homo sapiens, UniProt P22303); test: Inhibition of AChE (unknown origin) using acetylthiocholine iodide as substrate at 0.5 mM preincubated for 30 mins before substrate addition measured after 30 mins by Ellman method relative to control
# [2] = target: T1, Acetylcholinesterase; test: Inhibition of AChE (unknown origin) using acetylthiocholine iodide as substrate […] measured after 30 mins by Ellman method
# [3] = target: T2, Cholinesterase (Homo sapiens, UniProt P06276); test: Inhibition of BChE (unknown origin) using butyrylthiocholine chloride as substrate at 0.5 mM preincubated for 30 mins before substrate addition measured after 30 mins by Ellman method relative to control
# T2 sequence (P06276 whole entry): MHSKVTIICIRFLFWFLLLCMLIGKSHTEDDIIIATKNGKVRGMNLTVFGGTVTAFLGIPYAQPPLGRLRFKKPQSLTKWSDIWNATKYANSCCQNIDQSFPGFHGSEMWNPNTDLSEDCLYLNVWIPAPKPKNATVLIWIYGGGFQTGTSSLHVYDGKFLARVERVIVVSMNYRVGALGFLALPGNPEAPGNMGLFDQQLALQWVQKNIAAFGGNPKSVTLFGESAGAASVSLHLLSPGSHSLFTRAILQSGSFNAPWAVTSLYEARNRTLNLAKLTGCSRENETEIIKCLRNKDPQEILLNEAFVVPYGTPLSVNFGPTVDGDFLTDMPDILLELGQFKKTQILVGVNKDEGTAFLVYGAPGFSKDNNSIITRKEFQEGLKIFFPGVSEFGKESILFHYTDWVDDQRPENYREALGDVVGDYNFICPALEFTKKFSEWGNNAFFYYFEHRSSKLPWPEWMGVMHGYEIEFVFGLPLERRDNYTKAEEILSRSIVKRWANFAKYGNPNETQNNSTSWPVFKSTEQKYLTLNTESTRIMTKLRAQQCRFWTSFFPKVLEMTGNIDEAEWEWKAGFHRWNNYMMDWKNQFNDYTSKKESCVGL
# [4] = target: T2, Cholinesterase; test: Inhibition of BChE (unknown origin) using butyrylthiocholine chloride as substrate […] measured after 30 mins by Ellman method
# [5] = target: Cholinesterases; ACHE & BCHE (Homo sapiens) (UniProt P06276+P22303); test: Selectivity ratio of IC50 for AChE (unknown origin) to IC50 for BChE (unknown origin)
# Cholinesterases; ACHE & BCHE (Homo sapiens), sequence (P06276 whole entry, looked up): as the sequence (P06276 whole entry) above
# Cholinesterases; ACHE & BCHE (Homo sapiens), sequence (P22303 whole entry, looked up): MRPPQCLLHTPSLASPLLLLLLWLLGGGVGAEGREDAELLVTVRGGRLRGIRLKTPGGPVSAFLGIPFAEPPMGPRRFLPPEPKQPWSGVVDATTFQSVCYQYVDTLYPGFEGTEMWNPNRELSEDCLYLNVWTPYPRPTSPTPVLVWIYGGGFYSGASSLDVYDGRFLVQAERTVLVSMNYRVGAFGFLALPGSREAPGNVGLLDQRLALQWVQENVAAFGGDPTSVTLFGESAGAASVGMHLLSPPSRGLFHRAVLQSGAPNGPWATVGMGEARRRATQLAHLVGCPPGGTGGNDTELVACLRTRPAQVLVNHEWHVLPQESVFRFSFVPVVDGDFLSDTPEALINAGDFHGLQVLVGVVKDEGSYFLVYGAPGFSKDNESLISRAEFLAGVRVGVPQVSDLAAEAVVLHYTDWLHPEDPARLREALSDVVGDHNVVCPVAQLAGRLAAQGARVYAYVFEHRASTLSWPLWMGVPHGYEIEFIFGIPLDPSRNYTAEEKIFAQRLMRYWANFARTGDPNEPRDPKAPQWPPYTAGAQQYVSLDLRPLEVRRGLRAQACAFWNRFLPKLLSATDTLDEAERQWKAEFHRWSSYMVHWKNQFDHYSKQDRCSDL
# Method in brief: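 Ratio of IC50 for AChE to IC50 for BChE, both measured by Ellman assay. Each IC50 is the mean of three independent experiments.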
# [6] = target: T1, Acetylcholinesterase; test: Inhibition of AChE (unknown origin) using acetylthiocholine iodide as substrate at 0.25 mM preincubated for 30 mins before substrate addition measured after 30 mins by Ellman method relative to control
# [7] = target: T2, Cholinesterase; test: Inhibition of BChE (unknown origin) using butyrylthiocholine chloride as substrate at 0.25 mM preincubated for 30 mins before substrate addition measured after 30 mins by Ellman method relative to control
# T1 sequence (P22303 whole entry): as the sequence (P22303 whole entry, looked up) above
Structure (SMILES),inhibition [1] [%],IC50 [2] [µM],inhibition [3] [%],IC50 [4] [µM],Ratio IC50 [5],inhibition [6] [%],inhibition [7] [%]
CN(C)CCC[C@@]1(c2ccc(F)cc2)OCc2cc(-c3nnc(-c4ccc(F)cc4)[nH]3)ccc21,71.5,261,92.5,5.31,49.1,,
CN(C)CCC[C@@]1(c2ccc(F)cc2)OCc2cc(-c3nnc(-c4ccc(O)cc4)[nH]3)ccc21,59.2,388,78.7,140,2.76,,
COc1cccc(-c2nnc(-c3ccc4c(c3)CO[C@@]4(CCCN(C)C)c3ccc(F)cc3)[nH]2)c1,89.7,124,91,103,1.2,,
COc1cc(-c2nnc(-c3ccc4c(c3)CO[C@@]4(CCCN(C)C)c3ccc(F)cc3)[nH]2)ccc1O,34.8,< 500,88.6,24.1,< 20.8,,
CN(C)CCC[C@@]1(c2ccc(F)cc2)OCc2cc(-c3nnc(-c4cccc(I)c4)[nH]3)ccc21,25.1,> 500,75.5,188,> 2.67,,
CN(C)CCC[C@@]1(c2ccc(F)cc2)OCc2cc(-c3nnc(-c4ccc(Cl)cc4)[nH]3)ccc21,91.6,6.71,73.7,151,0.044,,
COc1ccccc1-c1nnc(-c2ccc3c(c2)CO[C@@]3(CCCN(C)C)c2ccc(F)cc2)[nH]1,80.4,161,-2.13,,,,
CN(C)CCC[C@@]1(c2ccc(F)cc2)OCc2cc(-c3nnc(-c4ccc(I)cc4)[nH]3)ccc21,30.5,> 500,85.6,161,> 3.11,,
COc1ccc(-c2nnc(-c3ccc4c(c3)CO[C@@]4(CCCN(C)C)c3ccc(F)cc3)[nH]2)cc1,10.3,,81.2,168,,,
CN(C)CCC[C@@]1(c2ccc(F)cc2)OCc2cc(-c3nnc(-c4ccccc4Cl)[nH]3)ccc21,19.5,,79.6,81.4,,,
CN(C)CCC[C@@]1(c2ccc(F)cc2)OCc2cc(-c3nnc(-c4ccc([N+](=O)[O-])cc4)[nH]3)ccc21,16.2,,69.7,106,,,
CN(C)CCC[C@@]1(c2ccc(F)cc2)OCc2cc(-c3nnc(-c4cccc(Cl)c4)[nH]3)ccc21,57.4,413,79.9,26.5,15.7,,
CN(C)CCC[C@@]1(c2ccc(F)cc2)OCc2cc(-c3nnc(-c4cccc(O)c4)[nH]3)ccc21,,< 500,,119,< 4.22,39.3,61.7
CN(C)CCC[C@@]1(c2ccc(F)cc2)OCc2cc(-c3nnc(-c4ccccc4[N+](=O)[O-])[nH]3)ccc21,5.09,,62.9,297,,,
CN(C)CCC[C@@]1(c2ccc(F)cc2)OCc2cc(-c3nnc(-c4ccc(Br)cc4)[nH]3)ccc21,15.6,,50.6,492,,,
CN(C)CCC[C@@]1(c2ccc(F)cc2)OCc2cc(-c3nnc(-c4ccccc4O)[nH]3)ccc21,16.3,,80.7,102,,,
CN(C)CCC[C@@]1(c2ccc(F)cc2)OCc2cc(-c3nnc(-c4cccc(Br)c4)[nH]3)ccc21,37.9,< 500,85.5,78,< 6.41,,
CN(C)CCC[C@@]1(c2ccc(F)cc2)OCc2cc(-c3nnc(-c4ccccc4Br)[nH]3)ccc21,19.4,,75,141,,,
CN(C)CCC[C@@]1(c2ccc(F)cc2)OCc2cc(-c3nnc(-c4cccc(N)c4)[nH]3)ccc21,29.9,> 500,73.5,188,> 2.67,,
CN(C)CCC[C@@]1(c2ccc(F)cc2)OCc2cc(-c3nnc(-c4ccccc4)[nH]3)ccc21,30.4,> 500,81.8,129,> 3.88,,
CN(C)CCC[C@@]1(c2ccc(F)cc2)OCc2cc(-c3nnc(-c4ccc(N)cc4)[nH]3)ccc21,15.3,,72.1,119,,,
Cc1ccc(-c2nnc(-c3ccc4c(c3)CO[C@@]4(CCCN(C)C)c3ccc(F)cc3)[nH]2)cc1,16,,91,152,,,
CN(C)CCC[C@@]1(c2ccc(F)cc2)OCc2cc(-c3nnc(-c4ccccc4I)[nH]3)ccc21,72.3,310,84.5,25.9,12,,
Cc1cccc(-c2nnc(-c3ccc4c(c3)CO[C@@]4(CCCN(C)C)c3ccc(F)cc3)[nH]2)c1,88.1,133,71.5,89.2,1.49,,
Cc1ccccc1-c1nnc(-c2ccc3c(c2)CO[C@@]3(CCCN(C)C)c2ccc(F)cc2)[nH]1,88.6,9.52,85,99.7,0.095,,
CN(C)CCC[C@@]1(c2ccc(F)cc2)OCc2cc(-c3nnc(-c4ccccc4F)[nH]3)ccc21,,188,,4.52,41.5,62.1,93.6
CN(C)CCC[C@@]1(c2ccc(F)cc2)OCc2cc(-c3nnc(-c4cccc([N+](=O)[O-])c4)[nH]3)ccc21,81.7,138,79.2,105,1.32,,
CN(C)CCC[C@@]1(c2ccc(F)cc2)OCc2cc(-c3nnc(-c4cccc(F)c4)[nH]3)ccc21,32.2,< 500,82.9,44.8,< 11.2,,
CN(C)CCC[C@@]1(c2ccc(F)cc2)OCc2cc(-c3nnc(-c4ccccc4N)[nH]3)ccc21,70.2,360,71.7,111,3.25,,
